From ChEMBL document CHEMBL1148762, “Lysosome and HER3 (ErbB3) selective anticancer agent kahalalide F: semisynthetic modifications and antifungal lead-exploration studies” (J Med Chem, 2007)
Values after ≈ are worked out from the molar mass of the structure shown.

Tests used:
Aspergillus fumigatus = experiment: Antimicrobial activity against Aspergillus fumigatus ATCC 90906; format: functional, organism-based
Cryptococcus neoformans = experiment: Antimicrobial activity against Cryptococcus neoformans ATCC 90113; format: functional, organism-based
Candida albicans = experiment: Antimicrobial activity against Candida albicans ATCC 90028; format: functional, organism-based
[1] = system: Mycobacterium intracellulare; experiment: Antimicrobial activity against Mycobacterium intracellular ATCC 23068; format: functional, organism-based
[2] = system: Mycobacterium tuberculosis; experiment: Antibacterial activity against Mycobacterium tuberculosis H37Rv at 16 ug/mL by micro plate alamar blue assay; format: functional
Method in brief: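 M. tuberculosis H37Rv ATCC 27294 grown in BACTEC 12B medium; microplate Alamar blue assay (MABA). Primary screen at a single concentration of 16 µg/mL, read as percent inhibition.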

Compound	IC50 (Aspergillus fumigatus) [µM]	IC50 (Cryptococcus neoformans) [µM]	IC50 (Candida albicans) [µM]	IC50 [1] [µM]	inhibition at 16 µg/mL [2] [%]	MBC [1] [µM]	MIC [1] [µM]
C/C=C(\NC(=O)[C@H](Cc1ccccc1)NC(=O)[C@H](NC(=O)[C@H](NC(=O)[C@H](NC(=O)[C@H](NC(=O)[C@H](CCCN)NC(=O)[C@H]1CCCN1C(=O)[C@H](NC(=O)[C@@H](NC(=O)[C@@H](NC(=O)[C@H](NC(=O)CCCC(C)C)C(C)C)[C@@H](C)O)C(C)C)C(C)C)[C@@H](C)CC)[C@@H](C)O)[C@@H](C)CC)C(C)C)C(=O)N[C@H](C(=O)O)C(C)C [KAHALALIDE G]	> 13.4	> 13.4	> 13.4	> 13.4	29	–	–
C/C=C1\NC(=O)[C@H](Cc2ccccc2)NC(=O)[C@@H](C(C)C)NC(=O)[C@@H]([C@@H](C)CC)NC(=O)[C@H](NC(=O)[C@H](NC(=O)[C@H](CCCNCc2ccc(F)cc2)NC(=O)[C@H]2CCCN2C(=O)[C@H](NC(=O)[C@@H](NC(=O)[C@@H](NC(=O)[C@H](NC(=O)CCCC(C)C)C(C)C)[C@@H](C)O)C(C)C)C(C)C)[C@@H](C)CC)[C@@H](C)OC(=O)[C@H](C(C)C)NC1=O	> 12.6	3.77	> 12.6	> 20	–	–	–
C/C=C1\NC(=O)[C@H](Cc2ccccc2)NC(=O)[C@@H](C(C)C)NC(=O)[C@@H]([C@@H](C)CC)NC(=O)[C@H](NC(=O)[C@H](NC(=O)[C@H](CCCNCc2ccncc2)NC(=O)[C@H]2CCCN2C(=O)[C@H](NC(=O)[C@@H](NC(=O)[C@@H](NC(=O)[C@H](NC(=O)CCCC(C)C)C(C)C)[C@@H](C)O)C(C)C)C(C)C)[C@@H](C)CC)[C@@H](C)OC(=O)[C@H](C(C)C)NC1=O	4.26	2.12	4.19	> 20	–	–	–
C/C=C1\NC(=O)[C@H](Cc2ccccc2)NC(=O)[C@@H](C(C)C)NC(=O)[C@@H]([C@@H](C)CC)NC(=O)[C@H](NC(=O)[C@H](NC(=O)[C@H](CCCN(CCCCCC)CCCCCC)NC(=O)[C@H]2CCCN2C(=O)[C@H](NC(=O)[C@@H](NC(=O)[C@@H](NC(=O)[C@H](NC(=O)CCCC(C)C)C(C)C)[C@@H](C)O)C(C)C)C(C)C)[C@@H](C)CC)[C@@H](C)OC(=O)[C@H](C(C)C)NC1=O	> 12.2	6.71	> 12.2	> 20	–	–	–
C/C=C1\NC(=O)[C@H](Cc2ccccc2)NC(=O)[C@@H](C(C)C)NC(=O)[C@@H]([C@@H](C)CC)NC(=O)[C@H](NC(=O)[C@H](NC(=O)[C@H](CCCNC(=O)c2cc3ccc(N(CC)CC)cc3oc2=O)NC(=O)[C@H]2CCCN2C(=O)[C@H](NC(=O)[C@@H](NC(=O)[C@@H](NC(=O)[C@H](NC(=O)CCCC(C)C)C(C)C)[C@@H](C)O)C(C)C)C(C)C)[C@@H](C)CC)[C@@H](C)OC(=O)[C@H](C(C)C)NC1=O	> 11.6	> 11.6	> 11.6	> 11.6	–	–	–
C/C=C1\NC(=O)[C@H](Cc2ccccc2)NC(=O)[C@@H](C(C)C)NC(=O)[C@@H]([C@@H](C)CC)NC(=O)[C@H](NC(=O)[C@H](NC(=O)[C@H](CCCN)NC(=O)[C@H]2CCCN2C(=O)[C@H](NC(=O)[C@@H](NC(=O)[C@@H](NC(=O)[C@H](NC(=O)CCCC(C)C)C(C)C)C(C)=O)C(C)C)C(C)C)[C@@H](C)CC)[C@@H](C)OC(=O)[C@H](C(C)C)NC1=O	> 13.6	4.34	12.4	> 20	–	–	–
C/C=C1\NC(=O)[C@H](Cc2ccccc2)NC(=O)[C@@H](C(C)C)NC(=O)[C@@H]([C@@H](C)CC)NC(=O)[C@H](NC(=O)[C@H](NC(=O)[C@H](CCCN(Cc2ccc(F)cc2)Cc2ccc(F)cc2)NC(=O)[C@H]2CCCN2C(=O)[C@H](NC(=O)[C@@H](NC(=O)[C@@H](NC(=O)[C@H](NC(=O)CCCC(C)C)C(C)C)[C@@H](C)O)C(C)C)C(C)C)[C@@H](C)CC)[C@@H](C)OC(=O)[C@H](C(C)C)NC1=O	> 11.8	> 11.8	> 11.8	> 11.8	–	–	–
O=C(O)c1cn(C2CC2)c2cc(N3CCNCC3)c(F)cc2c1=O [CIPROFLOXACIN]	–	–	–	0.42	–	> 1	1 (≈ 0.331 µg/mL)
